S100A4 inh HTS = inhibitors of human S100A4 binding to myosin IIA peptide; P26447; S100A4/TAMRA-MyoIIA peptide fluorescence polarization; inhibition, % at 10.7 µM; hit rate 0.14% among 360,000; AID 652163;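 active means mean inhibition of at least 70% across replicates, with every replicate also reaching that level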
Target sequence (P26447 whole entry, looked up): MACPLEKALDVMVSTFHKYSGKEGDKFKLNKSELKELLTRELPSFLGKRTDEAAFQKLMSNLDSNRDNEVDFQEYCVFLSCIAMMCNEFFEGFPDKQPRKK
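Material: S100A4 monomer protein / Buffer or medium: 50 mM HEPES pH 7.2, 10 mM CaCl2, 100 mM KCl / Times: 5 min incubation before reading / Benchmarks: neutral control DMSO, positive control TFP / Reagent: labelled myosin peptide probe, 5 nM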
RAD52 anneal inh = blocks human RAD52 DNA annealing | P43351 | recombinant RAD52 DNA annealing, FRET fluorescence | inhibition, % at 18.7 µM | hit rate 0.46% among 360,000 | AID 651710;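 active means every replicate showing at least 50% inhibition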
Target sequence (P43351 whole entry, looked up): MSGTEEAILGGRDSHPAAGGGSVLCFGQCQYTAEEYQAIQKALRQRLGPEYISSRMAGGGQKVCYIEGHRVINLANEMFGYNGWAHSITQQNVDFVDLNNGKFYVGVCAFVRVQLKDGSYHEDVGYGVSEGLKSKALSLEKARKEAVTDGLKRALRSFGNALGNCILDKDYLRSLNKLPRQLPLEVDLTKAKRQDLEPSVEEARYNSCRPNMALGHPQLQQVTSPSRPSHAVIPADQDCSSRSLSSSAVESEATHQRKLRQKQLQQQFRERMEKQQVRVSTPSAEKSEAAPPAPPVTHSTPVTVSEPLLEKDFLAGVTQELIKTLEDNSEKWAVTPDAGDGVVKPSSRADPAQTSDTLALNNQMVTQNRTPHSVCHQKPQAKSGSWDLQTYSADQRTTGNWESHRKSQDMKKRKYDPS
RAD54 branch = RAD54 (human) branch migration inhibition; RAD54 Holliday junction branch migration, FAM/BHQ fluorescence; inhibition, % at 10.4 µM; hit rate 0.14% among 360,000;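 active means mean normalized replicate activity at least 40 and at least half of replicates scoring 40 or more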;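 further: inhibitors cause a drop in the FAM fluorescence signal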
dFosB act-1 = activators of mouse delta FosB homodimer; P13346; activation, % at 25 µM; purified delta FosB, TAMRA-CDK5 oligo fluorescence polarization; percent of positive-control signal above neutral wells; hit rate 0.99% among 340,000; AID 493131;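 active means mean activation above about 17%, with every replicate also reaching it, limit read from the data, passing the limit was not always enough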
AF4-AF9 inh = MLL-AF4/AF9 protein interaction inhibition. P42568. AlphaScreen, biotin-AF4 peptide binding to FLAG-AF9. inhibition, % at 10 µM. hit rate 0.47% among 350,000;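 active means every replicate reaching a set inhibition limit, whatever the replicate mean, cut at about 25% in these data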
dFosB act-2 = activators of mouse delta FosB homodimer DNA binding; shares compounds with dFosB act-1; purified delta FosB, TAMRA-CDK5 oligo fluorescence polarization; normalised: neutral wells 0, positive control 100; activation, % at 24.9 µM; 2,400 tested, under 10 active; AID 588690;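 active means highest replicate activation at or above 34% and every replicate reaching that threshold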;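 further: higher polarization means more probe DNA bound by delta FosB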
Large screens that a line does not name were inactive (follow-up assays come after a bar, where shown). In the library only some 1.5% were active in any assay of this set; here they are far more common.

COc1ccc2oc(-c3ccc(C)c(NC(=O)c4ccc(N5CCOCC5)c([N+](=O)[O-])c4)c3)nc2c1	dFosB act-1 21.6 (no result: S100A4 inh HTS, RAD52 anneal inh, AF4-AF9 inh) | dFosB act-2 inactive
O=C(C[C@H]1C=C[C@@H](NC(=O)CC2CC2)[C@@H](CO)O1)NCc1ccc(-c2ccccc2)cc1	none (no result: RAD54 branch, dFosB act-1)
COc1ccc(S(=O)(=O)N(C)C)cc1NC(=O)C1CCN(c2ncnc3sc(C)c(C)c23)CC1	dFosB act-1 47 | dFosB act-2 inactive
COc1cc2c3nnc(-c4ccc(F)cc4)c-3cn(Cc3cccc(C)c3)c2cc1OC	dFosB act-1 40.9 | dFosB act-2 inactive
CCOc1ccccc1N(CC(=O)Nc1ccc(S(=O)(=O)N2CCOCC2)cc1)S(=O)(=O)c1ccccc1	dFosB act-1 52.9 (no result: S100A4 inh HTS, RAD52 anneal inh, AF4-AF9 inh) | dFosB act-2 inactive
Cc1cc(NC(=O)c2ccc(C)c([N+](=O)[O-])c2)no1	none (no result: RAD54 branch)
COc1cc2c3nnc(-c4ccccc4)c-3cn(Cc3ccc(F)cc3)c2cc1OC	dFosB act-1 21.8 (no result: RAD54 branch) | dFosB act-2 inactive
Cc1ccc2c(c1)sc(C)[n+]2CCCS(=O)(=O)[O-]	none
O=C(N/N=C/c1cccc2nccnc12)c1ccccc1O	dFosB act-1 23.2 (no result: RAD54 branch) | dFosB act-2 inactive
C#CCOCCOCCOCCNc1nc(N2CCN(C(=O)CCCCCCCCCCNC(=O)[C@@H](CCSC)n3cc(CCO)nn3)CC2)nc(N2CCN(C(=O)CCCCCCCCCCNC(=O)[C@H](CCSC)n3cc(CCO)nn3)CC2)n1	none
COc1ccc2c3c([nH]c2c1)[C@H](CO)N(C(=O)CN(C)C)CC31CN(Cc2ccncc2)C1	none (no result: S100A4 inh HTS, RAD52 anneal inh, RAD54 branch, dFosB act-1)
CC(C)(C)OC(=O)C[C@@H]1C/C=C\C[C@H](CC(=O)N[C@H](CO)Cc2ccccc2)C(=O)N[C@H](Cc2ccccc2)COC1=O	none
CC(=O)Oc1cccc(N2C(=O)c3ccc(C(=O)Nc4c[nH]c(=O)[nH]c4=O)cc3C2=O)c1	dFosB act-1 20 (no result: S100A4 inh HTS, RAD52 anneal inh, RAD54 branch, AF4-AF9 inh) | dFosB act-2 inactive
CCOc1ccccc1N(CC(=O)Nc1ccc(S(=O)(=O)N2CCOCC2)cc1)S(C)(=O)=O	none
O=C(Nc1nc2ccc(F)cc2s1)c1ccc(N2CCCC2=O)cc1	dFosB act-1 25.2 | dFosB act-2 inactive
CC(C)(C)OC(=O)N[C@@H](Cc1ccccc1)c1nnc(SCC(=O)c2ccc(Cl)cc2)o1	dFosB act-1 44 (no result: S100A4 inh HTS, RAD52 anneal inh, RAD54 branch, AF4-AF9 inh) | dFosB act-2 inactive
Cn1c(=O)c(C(N)=S)cn(-c2ccccc2)c1=O	none
COc1ccc(CN(C)C[C@H]2OCCCC[C@H](C)Oc3ccc(NS(=O)(=O)c4ccccc4)cc3C(=O)N([C@@H](C)CO)C[C@@H]2C)cc1	none (no result: dFosB act-1)
CCNC(=O)C[C@@H]1CC[C@@H]2[C@H](COC[C@@H](O)CN2C(=O)Nc2ccc(Cl)c(Cl)c2)O1	none (no result: dFosB act-1)
O=C(Nc1ccc(-c2cc3ccccc3oc2=O)c(Cl)c1)c1cccnc1	dFosB act-1 84 | dFosB act-2 inactive
C[C@@H]1CCCCO[C@@H](CN(C)S(C)(=O)=O)[C@@H](C)CN([C@H](C)CO)C(=O)c2cc(NC(=O)CCCN(C)C)ccc2O1	none (no result: dFosB act-1)
CCNc1nc(Cl)nc(-c2cn(-c3ccccc3)c3ccccc23)n1	dFosB act-1 21.6 (no result: RAD54 branch) | dFosB act-2 inactive
CCC(=O)N1CC2(CCN(C(=O)Nc3ccccc3F)CC2)c2c([nH]c3cc(OC)ccc23)[C@@H]1CO	none (no result: RAD54 branch, dFosB act-1)
CCc1ccc(NC(=O)CSc2nc3ncc(Br)cc3[nH]2)cc1	dFosB act-1 19 | dFosB act-2 inactive
O=C1COc2ccc(C(=O)COC(=O)c3sc4ccccc4c3Cl)cc2N1	dFosB act-1 94 | dFosB act-2 inactive
c1nc(NCc2ccc3c(c2)OCO3)c2cc(-c3ccc4c(c3)OCCO4)ccc2n1	dFosB act-1 39 | dFosB act-2 inactive
COc1ccc2cc3cc(C(=O)NCc4ccc5c(c4)OCO5)oc3nc2c1	dFosB act-1 17 (no result: S100A4 inh HTS, RAD52 anneal inh, AF4-AF9 inh) | dFosB act-2 inactive
CC(C)NC(=O)Nc1ccc2c(c1)C(=O)N(C)[C@H]1CC[C@@H](CC(=O)NC3CCCCC3)O[C@@H]1CO2	none (no result: S100A4 inh HTS, RAD52 anneal inh, dFosB act-1, AF4-AF9 inh)
COc1ccc2c3c(n(C)c2c1)[C@H](CO)NCC31CCN(Cc2ccncc2)CC1	none (no result: RAD54 branch, dFosB act-1)
CC(C)CCN1C(=O)c2ccc(C(=O)Nc3c[nH]c(=O)[nH]c3=O)cc2C1=O	none (no result: RAD54 branch)
CCC(C)NC(=O)Cn1c(=O)n(CCCCCC(=O)Nc2ccccc2)c(=O)c2sccc21 (stereo unspecified)	dFosB act-1 18 (no result: S100A4 inh HTS, RAD52 anneal inh, RAD54 branch, AF4-AF9 inh) | dFosB act-2 inactive
O=C(N/N=C\c1ccc(CNS(=O)(=O)c2ccc(Cl)cc2)o1)C(=O)Nc1ccc(Oc2ccccc2)cc1	none (no result: S100A4 inh HTS, RAD52 anneal inh, RAD54 branch, AF4-AF9 inh)

Screens (PubChem BioAssay)
